Experimental data published in ChEMBL document CHEMBL4732196, “Structural optimization towards promising β-methyl-4-acrylamido quinoline derivatives as PI3K/mTOR dual inhibitors for anti-cancer therapy: The in vitro and in vivo biological evaluation” (Eur J Med Chem, 2021).
Activity calls are given as the source filed them. No cut-off for these calls is given here.

Tests used:
PC-3 = experiment: Growth inhibition of human PC3 cells after 72 hrs by sulforhodamine B assay; assay type: functional
[1] = molecular target: Phosphatidylinositol 4,5-bisphosphate 3-kinase catalytic subunit alpha isoform (Homo sapiens, UniProt P42336); experiment: Inhibition of recombinant human PI3Kalpha using PIP2 as substrate incubated for 1 hr by kinase-glo luminescent assay
[2] = molecular target: T1, Serine/threonine-protein kinase mTOR (Homo sapiens, UniProt P42345); experiment: Inhibition of recombinant human N-terminal FLAG-tagged mTOR (1362 to end amino acids) using ULight-4E-BP1 as substrate incubated for 1 hr by LANCE Ultra assay
U-87 MG = experiment: Growth inhibition of human U87MG cells after 72 hrs by sulforhodamine B assay; assay type: functional, U-87MG ATCC
[3] = molecular target: T1, Serine/threonine-protein kinase mTOR; experiment: Inhibition of mTOR in human U87MG cells assessed as suppression of phosphorylation of S6 ribosomal at 25 nM after 3 hrs by Western blot analysis; conditions: U87
[4] = molecular target: T1, Serine/threonine-protein kinase mTOR; experiment: Inhibition of mTOR in human U87MG cells assessed as suppression of phosphorylation of S6 ribosomal at Ser235/236 residues at 25 nM after 3 hrs by Western blot analysis; assay type: cell-based; conditions: U87
Procedure, shortened: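 U87MG cells were seeded at 1×10^6 per well and held overnight at 37 °C, 5% CO2. They were then exposed to a range of inhibitor concentrations for 3 h at 37 °C. Phospho-Akt (Ser473, Thr308), phospho-S6 (Ser235/236) and phospho-4E-BP1 (Thr37/46) were measured by Western blot with GAPDH as loading control. Bands were quantified as mean ± SD of 3 biological replicates against untreated cells.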

U87 [5] = experiment: Inhibition of PI3K in human U87MG cells assessed as suppression of phosphorylation of AKT at Thr308 residue at 25 nM after 3 hrs by Western blot analysis; assay type: cell-based
Procedure, shortened: (§1)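 U87MG cells seeded at 1×10^6 per well, incubated overnight at 37 °C, 5% CO₂, then treated at various concentrations for 3 h at 37 °C. Western blot for phospho-Akt (Ser473, Thr308), phospho-S6 (Ser235/236) and phospho-4E-BP1 (Thr37/46), with GAPDH as internal control. Bands quantified as mean ± SD, n = 3 biological replicates, versus untreated cells.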

U87 [6] = experiment: Inhibition of PI3K in human U87MG cells assessed as suppression of phosphorylation of AKT at Ser473 residue at 25 nM after 3 hrs by Western blot analysis; assay type: cell-based; procedure, shortened: as §1
[7] = MRT(0 to t) in Sprague-Dawley rat at 5 mg/kg, po; assay type: ADME, organism-based; conditions: in vivo
Procedure, shortened: (§2)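 Male Sprague-Dawley rats (n = 3) received a single 5 mg/kg oral gavage dose formulated as a suspension in 0.5% methylcellulose. Plasma concentration-time curves were recorded and mean PK parameters derived.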

[8] = MRT(0 to infinity) in Sprague-Dawley rat at 5 mg/kg, po; assay type: ADME, organism-based; conditions: in vivo; procedure, shortened: as §2

Phosphatidylinositol 4,5-bisphosphate 3-kinase catalytic subunit alpha isoform, sequence (P42336 whole entry, canonical isoform): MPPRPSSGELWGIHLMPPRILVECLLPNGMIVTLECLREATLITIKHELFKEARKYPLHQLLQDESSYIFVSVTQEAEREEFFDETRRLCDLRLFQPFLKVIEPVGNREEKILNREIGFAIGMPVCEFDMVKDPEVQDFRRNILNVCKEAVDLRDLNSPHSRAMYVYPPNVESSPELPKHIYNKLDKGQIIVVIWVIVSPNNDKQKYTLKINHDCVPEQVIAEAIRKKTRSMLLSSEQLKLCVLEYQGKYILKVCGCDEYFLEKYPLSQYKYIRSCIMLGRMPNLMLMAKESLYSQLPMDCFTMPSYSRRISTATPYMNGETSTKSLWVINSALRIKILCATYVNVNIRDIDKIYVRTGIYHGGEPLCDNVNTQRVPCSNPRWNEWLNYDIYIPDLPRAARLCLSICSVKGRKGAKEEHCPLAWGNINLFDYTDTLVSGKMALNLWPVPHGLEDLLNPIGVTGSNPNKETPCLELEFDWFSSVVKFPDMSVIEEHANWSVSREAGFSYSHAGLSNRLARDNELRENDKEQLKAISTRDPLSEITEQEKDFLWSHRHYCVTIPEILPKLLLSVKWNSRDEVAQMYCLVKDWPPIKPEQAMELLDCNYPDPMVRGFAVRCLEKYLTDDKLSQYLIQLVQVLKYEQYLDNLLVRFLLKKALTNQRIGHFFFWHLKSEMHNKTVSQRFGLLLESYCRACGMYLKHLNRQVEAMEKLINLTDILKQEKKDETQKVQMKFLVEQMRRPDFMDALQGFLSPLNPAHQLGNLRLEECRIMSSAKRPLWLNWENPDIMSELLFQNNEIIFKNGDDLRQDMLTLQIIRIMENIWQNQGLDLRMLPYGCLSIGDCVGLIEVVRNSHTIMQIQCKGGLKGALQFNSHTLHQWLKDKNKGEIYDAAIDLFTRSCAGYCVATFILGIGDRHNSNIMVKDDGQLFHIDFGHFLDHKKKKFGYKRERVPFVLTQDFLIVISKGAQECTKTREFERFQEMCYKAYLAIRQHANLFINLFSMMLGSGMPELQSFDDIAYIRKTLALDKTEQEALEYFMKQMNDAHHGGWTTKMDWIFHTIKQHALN

| SMILES | GI50 (PC-3) [nM] | IC50 [1] [nM] | IC50 [2] [nM] | GI50 (U-87 MG) [nM] | inhibition [3] | inhibition [4] | inhibition (U87 [5]) | inhibition (U87 [6]) | MRT last [7] [h] | MRT inf [8] [h] |
| --- | --- | --- | --- | --- | --- | --- | --- | --- | --- | --- |
| COc1ncc(-c2ccc3nccc(/C(C)=C/C(=O)N4CCC(O)CC4)c3c2)cc1NS(=O)(=O)c1ccc(F)cc1F | 1080 | 1.4 | 6.1 | 600 | – | – | – | – | – | – |
| COc1ncc(-c2ccc3nccc(/C(C)=C/C(=O)N4CCCC4)c3c2)cc1NS(=O)(=O)c1ccc(F)cc1F | 1160 | 1.2 | 2.1 | 390 | – | – | – | – | – | – |
| COc1ncc(-c2ccc3nccc(/C(C)=C\C(=O)N4CCOCC4)c3c2)cc1NS(=O)(=O)c1ccc(F)cc1F | 8020 | 23 | 141 | > 10000 | – | – | – | – | – | – |
| COc1ncc(-c2ccc3nccc(/C(C)=C/C(=O)N(C)CCO)c3c2)cc1NS(=O)(=O)c1ccc(F)cc1F | 290 | 1.5 | 1.7 | 380 | – | – | – | – | – | – |
| COc1ncc(-c2ccc3nccc(-c4ccnnc4)c3c2)cc1NS(=O)(=O)c1ccc(F)cc1F [OMIPALISIB] | 250 | – | – | 220 | Active | Active | Active | Active | – | – |
| COc1ncc(-c2ccc3nccc(/C(C)=C/C(=O)N4CCOCC4)c3c2)cc1NS(=O)(=O)c1ccc(F)cc1F | 1670 | 1.1 | 3.3 | 610 | – | – | – | – | – | – |
| COc1ncc(-c2ccc3nccc(/C=C/C(=O)N4CCN(C)CC4)c3c2)cc1NS(=O)(=O)c1ccc(F)cc1F | 450 | 1.04 | 3.2 | 220 | – | – | – | – | 1.89 | 2.59 |
